Test: Displacement of [3H]DTG from sigma 2 receptor in rat liver membrane after 120 mins
Type: cell membranes
How it was run: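 Rat liver membranes (~300 µg protein) incubated with ~5 nM [3H]DTG plus 1 µM (+)-pentazocine to mask σ1 sites, 120 min at room temperature; 10 µM haloperidol defines nonspecific binding; filtration and scintillation counting. One-site nonlinear regression IC50, converted to Ki by Cheng-Prusoff; mean ± SEM.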

SMILES | Ki [nM]
COc1cc2c(cc1OC)CN(CCNC(=O)c1cc(C)ccc1OCCF)CC2 | 102
COc1cc2c(cc1OC)CN(CCCCNC(=O)c1cc(Br)ccc1OCCF)CC2 | 0.65
COc1cc2c(cc1OC)CN(CCCCNC(=O)c1cc(C)ccc1OCCF)CC2 | 6.95
COc1cc2c(cc1OC)CN(CCCCNC(=O)c1cc(I)cc(OC)c1OCCF)CC2 | 0.26
COc1cc2c(cc1OC)CN(CCCCNC(=O)c1cc(I)ccc1OCCF)CC2 | 1.06

Test: Selectivity for rat liver sigma 2 receptor over guinea pig brain sigma 1 receptor

SMILES | Ratio Ki
COc1cc2c(cc1OC)CN(CCNC(=O)c1cc(C)ccc1OCCF)CC2 | 222
COc1cc2c(cc1OC)CN(CCCCNC(=O)c1cc(Br)ccc1OCCF)CC2 | 1660
COc1cc2c(cc1OC)CN(CCCCNC(=O)c1cc(C)ccc1OCCF)CC2 | 48
COc1cc2c(cc1OC)CN(CCCCNC(=O)c1cc(I)cc(OC)c1OCCF)CC2 | 8190
